Reference: ChEMBL document CHEMBL4038284, “Synthesis of novel quinoline-based 4,5-dihydro-1H-pyrazoles as potential anticancer, antifungal, antibacterial and antiprotozoal agents” (Eur J Med Chem, 2017)
≈ marks a conversion by molar mass, not a printed value.

Legend:
[1] = system: Klebsiella pneumoniae; assay: Antibacterial activity against carbapenemase positive Klebsiella pneumoniae BAA 1705 after 24 hrs by resazurin dye based microdilution assay; assay type: functional; conditions: BAA 1705, 24 h
Procedure, shortened: (§1)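 MIC taken as the lowest concentration giving visible inhibition and/or by resazurin (1 mg/mL). Gentamicin was the control. Run in duplicate, repeated at least three times.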

[2] = system: Candida albicans; assay: Growth inhibition of Candida albicans ATCC 10231 at 125 ug/ml incubated for 48 hrs under dark condition by broth microdilution method relative to control; assay type: functional; conditions: ATCC 10231, 48 h, read-out: GI
Procedure, shortened: (§2)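 CLSI M27-A3 broth microdilution in RPMI-1640, DMSO ≤1%. Inoculum 1-5 × 10^3 CFU/mL. Incubated 48 h at 30 °C, dark. % inhibition = 100 − (OD405 test − sterility control)/(OD405 growth control − sterility control), with growth and sterility control wells. Triplicate.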

[3] = system: Trypanosoma cruzi; assay: Antitrypanosomal activity against Trypanosoma cruzi Tulahuen intracellular amastigote harboring LacZ infected in human U937 cells after 72 hrs by CPRG/Nonidet reagent based spectrophotometric method; assay type: functional, cell-based; conditions: U-937, 72 h
Procedure, shortened: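 U-937 cells at 2.5 × 10^5 cells/mL in RPMI-1640 with 10% serum and 0.1 µg/mL PMA were infected with β-galactosidase-transfected Tulahuen epimastigotes at 5 parasites per cell. Infected cells were exposed to 50, 12.5, 3.125 and 0.78 µg/mL for 72 h. CPRG (100 uM) and 0.1% Nonidet P-40 were added for 3 h, read at 570 nm. EC50 by Probit. Triplicate, at least two experiments; benznidazole as reference.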

[4] = system: Candida albicans; assay: Growth inhibition of Candida albicans ATCC 10231 at 7.8 ug/ml incubated for 48 hrs under dark condition by broth microdilution method relative to control; assay type: functional; conditions: ATCC 10231, 48 h, read-out: GI; procedure, shortened: as §2
[5] = system: Leishmania panamensis; assay: Antileshmanial activity against EpiR/GFP fused Leishmania panamensis MHOM/CO/87/UA140 intracellular amastigotes infected in human […] cells after 72 hrs by flow cytometric method; assay type: functional, cell-based; conditions: MHOM/CO/87/UA140, 72 h
Procedure, shortened: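 PMA-treated U-937 cells (3 × 10^5 cells/mL) infected with stationary-phase GFP L. panamensis promastigotes (15:1), 3 h at 34 °C, then washed. After 24 h, compounds added at 50, 12.5, 3.125 and 0.78 µg/mL for 72 h at 37 °C. EC50 by Probit; triplicate, two experiments.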

[6] = system: Neisseria gonorrhoeae; assay: Antibacterial activity against beta lactamase positive Neisseria gonorrhoeae ATCC 31426 by oxidase test; assay type: functional
Procedure, shortened: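 Agar dilution MIC on GC agar with 1% isovitalex containing increasing compound concentrations. Plates inoculated with about 1×10^4 CFU (5 µL). MIC is the lowest concentration that inhibited growth, with growth confirmed by oxidase test. Run in duplicate, repeated at least three times.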

[7] = system: Plasmodium falciparum; assay: Antiplasmodial activity against chloroquine-sensitive Plasmodium falciparum 3D7 assessed as reduction in parasitic LDH activity after 48 hrs by Malstat reagent based […] method; assay type: functional; conditions: 3D7, 48 h
Procedure, shortened: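 Unsynchronized P. falciparum 3D7 at 0.5% parasitemia and 1% hematocrit in RPMI with 3% Albumax II. Exposed to 100, 25, 6.25 and 1.56 µg/mL for 48 h at 37 °C under 90% N2/5% CO2/5% O2. After three freeze-thaw cycles, LDH measured with Malstat and NBT/PES, 1 h in the dark, read at 650 nm. IC50 by Probit; triplicate, ≥2 experiments.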

[8] = system: Pseudomonas aeruginosa; assay: Antibacterial activity against Pseudomonas aeruginosa ATCC 27853 after 24 hrs by resazurin dye based microdilution assay; assay type: functional; conditions: ATCC 27853, 24 h; procedure, shortened: as §1
[9] = system: Cryptococcus neoformans; assay: Growth inhibition of Cryptococcus neoformans ATCC 32264 at 31.25 ug/ml incubated for 48 hrs under dark condition by broth microdilution method relative to control; assay type: functional; conditions: ATCC 32264, 48 h, read-out: GI; procedure, shortened: as §2
[10] = system: Cryptococcus neoformans; assay: Growth inhibition of Cryptococcus neoformans ATCC 32264 at 125 ug/ml incubated for 48 hrs under dark condition by broth microdilution method relative to control; assay type: functional; conditions: ATCC 32264, 48 h, read-out: GI; procedure, shortened: as §2
[11] = system: Staphylococcus aureus; assay: Antibacterial activity against vancomycin-intermediate Staphylococcus aureus after 24 hrs by resazurin dye based microdilution assay; assay type: functional; procedure, shortened: as §1
[12] = system: Candida albicans; assay: Antifungal activity against Candida albicans ATCC 10231 incubated for 48 hrs under dark condition by broth microdilution method; assay type: functional; conditions: ATCC 10231, 48 h
Procedure, shortened: (§3)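 CLSI M27-A3 broth microdilution in RPMI-1640, DMSO ≤1%, compounds at 250-0.98 µg/mL final. Inoculum 1-5 × 10^3 CFU/mL. Incubated 48 h at 30 °C in a moist dark chamber, read at OD405. MIC80 and MIC50 taken from % inhibition dose-response curves (mean ± SEM, triplicate). Amphotericin B was the positive control.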

[13] = system: Candida albicans; assay: Growth inhibition of Candida albicans ATCC 10231 at 31.25 ug/ml incubated for 48 hrs under dark condition by broth microdilution method relative to control; assay type: functional; conditions: ATCC 10231, 48 h, read-out: GI; procedure, shortened: as §2
[14] = system: Cryptococcus neoformans; assay: Growth inhibition of Cryptococcus neoformans ATCC 32264 at 15.62 ug/ml incubated for 48 hrs under dark condition by broth microdilution method relative to control; assay type: functional; conditions: ATCC 32264, 48 h, read-out: GI; procedure, shortened: as §2
[15] = system: Cryptococcus neoformans; assay: Growth inhibition of Cryptococcus neoformans ATCC 32264 at 250 ug/ml incubated for 48 hrs under dark condition by broth microdilution method relative to control; assay type: functional; conditions: ATCC 32264, 48 h, read-out: GI; procedure, shortened: as §2
[16] = system: Klebsiella pneumoniae; assay: Antibacterial activity against ESBL positive Klebsiella pneumoniae ATCC 700603 after 24 hrs by resazurin dye based microdilution assay; assay type: functional; conditions: Klebsiella pneumoniae, 700603, 24 h; procedure, shortened: as §1
[17] = system: Candida albicans; assay: Growth inhibition of Candida albicans ATCC 10231 at 250 ug/ml incubated for 48 hrs under dark condition by broth microdilution method relative to control; assay type: functional; conditions: ATCC 10231, 48 h, read-out: GI; procedure, shortened: as §2
[18] = system: Candida albicans; assay: Growth inhibition of Candida albicans ATCC 10231 at 3.4 ug/ml incubated for 48 hrs under dark condition by broth microdilution method relative to control; assay type: functional; conditions: ATCC 10231, 48 h, read-out: GI
[19] = system: Staphylococcus aureus; assay: Antibacterial activity against methicillin-sensitive Staphylococcus aureus ATCC 25923 after 24 hrs by resazurin dye based microdilution assay; assay type: functional; conditions: ATCC 25923, 24 h; procedure, shortened: as §1
[20] = system: Staphylococcus aureus; assay: Antibacterial activity against methicillin-resistant Staphylococcus aureus ATCC 43300 after 24 hrs by resazurin dye based microdilution assay; assay type: functional; conditions: ATCC 43300, 24 h
Procedure, shortened: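 Broth microdilution in Mueller Hinton broth, inoculum 5 × 10^5 – 8 × 10^5. Compound stocks diluted in MHB with 5% DMSO and 0.1% Tween 80. Incubation 24 h at 35-37 °C. MIC is the lowest concentration with visible growth inhibition and/or by resazurin (1 mg/mL) read-out. Gentamicin as control. Run in duplicate, replicated at least three times.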

[21] = system: U-937; assay: Cytotoxicity against human U937 cells after 72 hrs by MTT assay; assay type: cell-based; conditions: u-937, 72 h
Procedure, shortened: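 Exponentially growing U-937 at 1 × 10^5 cells/mL in RPMI-1640 with 10% FBS were exposed to 200, 50, 12.5 and 3.125 µg/mL for 72 h at 37 °C, 5% CO2. MTT for 3 h, stopped with isopropanol/SDS, formazan read at 570 nm, blank-corrected. LC50 by Probit from % viability against untreated cells. Triplicate, at least two independent experiments.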

[22] = system: Cryptococcus neoformans; assay: Growth inhibition of Cryptococcus neoformans ATCC 32264 at 3.4 ug/ml incubated for 48 hrs under dark condition by broth microdilution method relative to control; assay type: functional; conditions: ATCC 32264, 48 h, read-out: GI
[23] = system: Cryptococcus neoformans; assay: Antifungal activity against Cryptococcus neoformans ATCC 32264 incubated for 48 hrs under dark condition by broth microdilution method; assay type: functional; conditions: ATCC 32264, 48 h; procedure, shortened: as §3
[24] = system: Escherichia coli; assay: Antibacterial activity against Escherichia coli ATCC 25922 after 24 hrs by resazurin dye based microdilution assay; assay type: functional; conditions: ATCC 25922, 24 h; procedure, shortened: as §1
[25] = system: Candida albicans; assay: Growth inhibition of Candida albicans ATCC 10231 at 15.62 ug/ml incubated for 48 hrs under dark condition by broth microdilution method relative to control; assay type: functional; conditions: ATCC 10231, 48 h, read-out: GI; procedure, shortened: as §2
[26] = system: Cryptococcus neoformans; assay: Growth inhibition of Cryptococcus neoformans ATCC 32264 at 7.8 ug/ml incubated for 48 hrs under dark condition by broth microdilution method relative to control; assay type: functional; conditions: ATCC 32264, 48 h, read-out: GI; procedure, shortened: as §2
[27] = system: Candida albicans; assay: Growth inhibition of Candida albicans ATCC 10231 at 62.5 ug/ml incubated for 48 hrs under dark condition by broth microdilution method relative to control; assay type: functional; conditions: ATCC 10231, 48 h, read-out: GI; procedure, shortened: as §2
[28] = system: Cryptococcus neoformans; assay: Growth inhibition of Cryptococcus neoformans ATCC 32264 at 62.5 ug/ml incubated for 48 hrs under dark condition by broth microdilution method relative to control; assay type: functional; conditions: ATCC 32264, 48 h, read-out: GI; procedure, shortened: as §2

## Clc1ccc2c(Nc3cccc(C4CC(c5ccccc5)=NN4c4ccccc4)c3)ccnc2c1 (stereo not given)
[1]
  MIC: > 1000 µg/mL
[2]
  inhibition of growth at 125 µg/mL: 32.4%
[3]
  EC50: 39.2 µg/mL (≈ 82.5 µM)
[4]
  inhibition of growth at 7.8 µg/mL: 5.03%
[5]
  EC50: 22.7 µg/mL (≈ 47.7 µM)
[6]
  MIC: > 1000 µg/mL
[7]
  EC50: 13.4 µg/mL (≈ 28.1 µM)
[8]
  MIC: > 1000 µg/mL
[9]
  inhibition of growth at 31.25 µg/mL: 20.4%
[10]
  inhibition of growth at 125 µg/mL: 26.5%
[11]
  MIC: > 1000 µg/mL
[12]
  MIC50: 250 µg/mL (≈ 526 µM)
  MIC80: ≥ 250 µg/mL
[13]
  inhibition of growth at 31.25 µg/mL: 11%
[14]
  inhibition of growth at 15.62 µg/mL: 18.4%
[15]
  inhibition of growth at 250 µg/mL: 52.3%
[16]
  MIC: > 1000 µg/mL
[17]
  inhibition of growth at 250 µg/mL: 53%
[18]
  inhibition of growth at 3.4 µg/mL: 3.1%
[19]
  MIC: > 1000 µg/mL
[20]
  MIC: > 1000 µg/mL
[21]
  LC50: > 200 µg/mL
[22]
  inhibition of growth at 3.4 µg/mL: 9.75%
[23]
  MIC50: 250 µg/mL (≈ 526 µM)
  MIC80: ≥ 250 µg/mL
[24]
  MIC: > 1000 µg/mL
[25]
  inhibition of growth at 15.62 µg/mL: 8.69%
[26]
  inhibition of growth at 7.8 µg/mL: 13.6%
[27]
  inhibition of growth at 62.5 µg/mL: 20.1%
[28]
  inhibition of growth at 62.5 µg/mL: 20.5%

## COc1cc(C2=NN(C=O)C(c3cccc(Nc4ccnc5cc(Cl)ccc45)c3)C2)cc(OC)c1OC (stereo not given)
[1]
  MIC: > 1000 µg/mL
[2]
  inhibition of growth at 125 µg/mL: 26.7%
[3]
  EC50: 7.22 µg/mL (≈ 14 µM)
[4]
  inhibition of growth at 7.8 µg/mL: 5.72%
[5]
  EC50: 6.79 µg/mL (≈ 13.1 µM)
[6]
  MIC: > 1000 µg/mL
[7]
  EC50: 24.3 µg/mL (≈ 47 µM)
[8]
  MIC: > 1000 µg/mL
[9]
  inhibition of growth at 31.25 µg/mL: 0%
[10]
  inhibition of growth at 125 µg/mL: 0%
[11]
  MIC: > 1000 µg/mL
[12]
  MIC50: ≥ 250 µg/mL
  MIC80: ≥ 250 µg/mL
[13]
  inhibition of growth at 31.25 µg/mL: 19.7%
[14]
  inhibition of growth at 15.62 µg/mL: 0%
[15]
  inhibition of growth at 250 µg/mL: 0%
[16]
  MIC: > 1000 µg/mL
[17]
  inhibition of growth at 250 µg/mL: 43.9%
[18]
  inhibition of growth at 3.4 µg/mL: 5.34%
[19]
  MIC: > 1000 µg/mL
[20]
  MIC: > 1000 µg/mL
[21]
  LC50: 17.4 µg/mL (≈ 33.7 µM)
[22]
  inhibition of growth at 3.4 µg/mL: 0%
[23]
  MIC50: ≥ 250 µg/mL
  MIC80: ≥ 250 µg/mL
[24]
  MIC: > 1000 µg/mL
[25]
  inhibition of growth at 15.62 µg/mL: 19.6%
[26]
  inhibition of growth at 7.8 µg/mL: 0%
[27]
  inhibition of growth at 62.5 µg/mL: 23.7%
[28]
  inhibition of growth at 62.5 µg/mL: 0%
